Experimental findings from the RNAGym collection of RNA variant scans (doi:10.1002/anie.201605470) are described below.

The chains are these.
B1: Osa-1-4 twister ribozyme (parent)
chain: CCGCCUAACACUGCCAAUGCCGGUCCCAAGCCCGGAUAAAAGUGGAGGGGGCGG

The variants in the data set derive from B1. Description: self-cleavage, relative activity (ratio to wild type); higher = more cleavage; co-transcriptional. In a few lines: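 Relative activity is the fraction cleaved divided by that of the wild-type ribozyme. The library came from a DNA template for a 54-nucleotide Oryza sativa twister ribozyme, doped at the 48 positions downstream of the cleavage site with 97 % wild-type base and 1 % of each other base. After 2 h of in vitro transcription at 37 °C with co-transcriptional self-cleavage, the RNA was reverse-transcribed with a template-switching oligonucleotide, amplified by PCR and deep-sequenced, and reads with or without upstream sequence gave the cleavage status.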
In the case of G23A U37A, the self-cleavage turned out to be 0.77. On to G23A U37G, for which the self-cleavage was 0.78.

As to G23A U37C, the self-cleavage came to 0.72. Consider G23A G34A, for which the self-cleavage came out at 0.11. Regarding G23A G34U, the self-cleavage was determined as 0.07. The same measure for G23A G34C: 0.07. For the variant G23U G44U, the self-cleavage was 0.06. Turning to G23U G44C, the self-cleavage turned out to be 0.05. G23U G44A: the self-cleavage stood at 0.04.

Regarding G23A G47C, the self-cleavage came to 0.06. The same measure for G23A G47U: 0.06; for G23A G47A: 0.07; for G23U G49U: 0.03.

With G23U G49A, the self-cleavage came out at 0.03. Regarding G23U G49C, the self-cleavage turned out to be 0.03. For C25A G51C the value was 0.05; for C25A G51U, 0.06. For C25A G51A the value was 0.1; for U24C, 0.53. Consider U24G, for which the self-cleavage stood at 0.03.

Regarding U24A, the self-cleavage was 0.42. Turning to G23A U24C, the self-cleavage came out at 0.05. For G23A U24G the value was 0.02. Regarding G23A U24A, the self-cleavage came out at 0.09. As for G23C G50A, the self-cleavage came out at 0.04.

Take G23C G50C: the self-cleavage is 0.04. On to G23C G50U, for which the self-cleavage came to 0.05. For G23C G44U the value was 0.04; for G23C G44C, 0.04; for G23C G44A, 0.04. For G23U U12A the value was 0.05; for G23U U12C, 0.04; for G23U U12G, 0.05. For G23C G53A the value was 0.04.

Turning to G23C G53U, the self-cleavage stood at 0.04. For G23C G53C the value was 0.02; for G23C U37G, 0.05; for G23C U37A, 0.04. For G23C U37C, the self-cleavage worked out at 0.07. The same measure for C25A G45C: 0.03; for C25A G45U: 0.03; for C25A G45A: 0.03. For C25A C33A, the self-cleavage worked out at 0.05. Turning to C25A C33G, the self-cleavage was found to be 0.02.

For C25A C33U, the self-cleavage was found to be 0.07.

C25A U43A: the self-cleavage turned out to be 0.06. For the variant C25A U43C, the self-cleavage was 0.06. On to C25A U43G, for which the self-cleavage was determined as 0.06.

For the variant C25G G19A, the self-cleavage is 0.06.

Take C25G G19U: the self-cleavage was found to be 0.04. The same measure for C25G G19C: 0.03. As for C25A C26A, the self-cleavage stood at 0.04. C25A C26U: the self-cleavage came to 0.08. In the case of C25A C26G, the self-cleavage worked out at 0.05. With C25A G49A, the self-cleavage was 0.13. For the variant C25A G49C, the self-cleavage turned out to be 0.04. C25A G49U: the self-cleavage stood at 0.82. As for C25A G13A, the self-cleavage amounted to 0.03. The same measure for C25A G13C: 0.02.

C25A G13U: the self-cleavage came to 0.02. On to C25G G30A, for which the self-cleavage was 0.02. Consider C25G G30C, for which the self-cleavage came out at 0.02.

For the variant C25G G30U, the self-cleavage is 0.02. Consider C25G G50A, for which the self-cleavage was found to be 0.12. For C25G G48U the value was 0.02. As for C25G G48A, the self-cleavage was found to be 0.04. On to C25G G48C, for which the self-cleavage was determined as 0.03.

C25G G13U: the self-cleavage turned out to be 0.01.

In the case of C25G G13C, the self-cleavage amounted to 0.01. For C25G G13A the value was 0.03; for G23U G35U, 0.05. As for G23U G35C, the self-cleavage was determined as 0.05. For the variant G23U G35A, the self-cleavage is 0.04.

In the case of C25G G34A, the self-cleavage came out at 0.08. With C25G G34C, the self-cleavage is 0.06.

On to C25G G34U, for which the self-cleavage stood at 0.07. Regarding G23A G54A, the self-cleavage came to 0.2. Consider G23A G54C, for which the self-cleavage amounted to 0.21.

As for G23A G54U, the self-cleavage amounted to 0.41. With G23U G48U, the self-cleavage amounted to 0.03. With G23U G48C, the self-cleavage was determined as 0.03. Regarding G23U G48A, the self-cleavage is 0.02. As to C25A G19U, the self-cleavage is 0.04. In the case of C25A G19C, the self-cleavage was determined as 0.03.

For C25A G19A, the self-cleavage was 0.06. C25G C9G: the self-cleavage was found to be 0.07. The same measure for C25G C9U: 0.03. Turning to C25G C9A, the self-cleavage was 0.02. Take C25G G35U: the self-cleavage is 0.07.

Consider C25G G35A, for which the self-cleavage was 0.12. On to C25G G35C, for which the self-cleavage turned out to be 0.05. On to G23U G50U, for which the self-cleavage came to 0.06. Consider G23U G50A, for which the self-cleavage was 0.05. For G23U G50C, the self-cleavage is 0.05.

Turning to G23U U43G, the self-cleavage was found to be 0.07.

Take G23U U43A: the self-cleavage was 0.04.

Consider G23U U43C, for which the self-cleavage was 0.04. As for G23U G47A, the self-cleavage turned out to be 0.03. For G23U G47U the value was 0.04. For the variant G23U G47C, the self-cleavage came out at 0.03. The same measure for G23A G49C: 0.05. For G23A G49U the value was 0.06; for G23A G49A, 0.06; for G23C U18G, 0.06.

For the variant G23C U18A, the self-cleavage was 0.06. G23C U18C: the self-cleavage is 0.14.

For the variant C25G G49A, the self-cleavage came to 0.07. For C25G G49C the value was 0.7. With C25G G49U, the self-cleavage amounted to 0.61. For the variant U24C U37A, the self-cleavage came to 0.45. On to U24C U37G, for which the self-cleavage was determined as 0.55. As for U24C U37C, the self-cleavage worked out at 0.51.

Take G23U G42A: the self-cleavage is 0.05. On to G23U G42C, for which the self-cleavage was 0.03.

With G23U G42U, the self-cleavage was found to be 0.04.

For the variant G23C G30C, the self-cleavage was 0.02.

On to G23C G30U, for which the self-cleavage turned out to be 0.02. Take G23C G30A: the self-cleavage came to 0.02. On to C25A C9A, for which the self-cleavage was 0.05. As to C25A C9U, the self-cleavage was 0.06. On to C25A C9G, for which the self-cleavage is 0.08. For G23U U24G the value was 0.02; for G23U U24A, 0.04. For G23U U24C the value was 0.03; for G23A G35A, 0.14. With G23A G35C, the self-cleavage was found to be 0.08. In the case of G23A G35U, the self-cleavage was determined as 0.13. For C25A U37G, the self-cleavage was 0.25.

As for C25A U37C, the self-cleavage stood at 0.14.

Take C25A U37A: the self-cleavage came out at 0.11. As to C25A G34C, the self-cleavage was 0.06.

As for C25A G34U, the self-cleavage was 0.11. Take C25A G34A: the self-cleavage stood at 0.11. For C25A U18G, the self-cleavage was determined as 0.35.

For the variant C25A U18C, the self-cleavage was determined as 0.15. With C25A U18A, the self-cleavage amounted to 0.1. Take C25A G22A: the self-cleavage came out at 0.15.

In the case of C25A G22U, the self-cleavage was found to be 0.07. For the variant C25A G22C, the self-cleavage was 0.03. Consider G23U G45C, for which the self-cleavage worked out at 0.03. With G23U G45U, the self-cleavage came to 0.03. For G23U G45A, the self-cleavage was 0.04. With C25A G42A, the self-cleavage is 0.06.

As for C25A G42U, the self-cleavage worked out at 0.03. Consider C25A G42C, for which the self-cleavage stood at 0.04. As for C25G C26G, the self-cleavage was found to be 0.12. For the variant C25G C26U, the self-cleavage amounted to 0.07.

For the variant C25G C26A, the self-cleavage is 0.01. On to G23U G30U, for which the self-cleavage was found to be 0.02. For G23U G30C the value was 0.03; for G23U G30A, 0.02; for G23A G50A, 0.23. On to G23A G50U, for which the self-cleavage came out at 0.3.

As to G23A G50C, the self-cleavage was found to be 0.14. Consider G23A U43G, for which the self-cleavage was 0.09.

With G23A U43C, the self-cleavage was 0.09.

On to G23A U43A, for which the self-cleavage was found to be 0.1. For the variant C25G G22C, the self-cleavage is 0.03.

Consider C25G G22U, for which the self-cleavage was 0.06. Regarding C25G G22A, the self-cleavage amounted to 0.09. The same measure for G23C G49C: 0.02; for G23C G49U: 0.03. For G23C G49A the value was 0.03; for G23U G34A, 0.04; for G23U G34U, 0.05.

On to G23U G34C, for which the self-cleavage is 0.04.

Consider C25G C27U, for which the self-cleavage amounted to 0.07.
